Source: PMC3819908 (Journal of molecular biology, 2011)
Structures can show the parent of a compound that is named as a salt.

Legend:
β1AR-JM3 [1] = molecular target: T1, β1AR-JM3 (Meleagris gallopavo, UniProt P07700, A282L/C116L/D200E/D322K/F327A/F338M/I129V/M90V/R68S/Y227A/Y343L); test: Saturation binding of ^3H-DHA to DDM-solubilised receptor; parameters: species or system turkey; settings: read-out: KD for ^3H-DHA, E. coli membranes, solubilised in DDM, n = 4
How it was run: (§1)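 Receptor expressed in E. coli XL1 by auto-induction (37°C 6 h, then 25°C overnight). French-press membranes were solubilised for 1 h on ice in 20 mM Tris pH 8, 0.4 M NaCl, 1% detergent. Binding ran in 20 mM Tris pH 8, 0.4 M NaCl, 0.1% DDM with 1.25-160 nM 3H-DHA. KD came from nonlinear regression; 2-4 experiments in duplicate.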

β1AR-m23 = β1AR-m23 (Meleagris gallopavo, UniProt P07700, A282L/C116L/F327A/F338M/M90V/R68S/Y227A); test: as above; parameters: species or system turkey; settings: read-out: KD for ^3H-DHA, E. coli membranes, solubilised in DDM, n = 4
How it was run: as §1

β1AR-JM3 [2] = molecular target: T1, β1AR-JM3; test: Competition binding, displacement of ^3H-DHA; parameters: species or system turkey; settings: competition with ^3H-DHA
[3] = Thermostability assay of detergent-solubilised receptors expressed in E. coli; assay type: physicochemical, turkey; settings: for increase in thermostability (apparent Tm) relative to β1AR-m23: solubilised in NG
[4] = Thermostability assay of cysteine mutants expressed in HEK293T cells; assay type: physicochemical, turkey; settings: Cys mutants, solubilised in NG
How it was run: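 Transiently transfected HEK293T cells were harvested after 48 h, held 1 h on ice in 75 mM Tris pH 8, 12.5 mM MgCl2, 2 mM EDTA, then detergent-solubilised at 4°C. Samples were diluted in 20 mM Tris pH 8, 0.4 M NaCl and heated 30 min at a range of temperatures without ligand. 3H-DHA (80 nM final) was added for 1 h at 4°C; gel-filtration separation gave apparent Tm.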

[5] = in dodecylmaltoside (DDM); cited from earlier work

T1 sequence (P07700 34-424 R68S/M90V/C116L/I129V/D200E/Y227A/A282L/D322K/F327A/F338M/Y343L): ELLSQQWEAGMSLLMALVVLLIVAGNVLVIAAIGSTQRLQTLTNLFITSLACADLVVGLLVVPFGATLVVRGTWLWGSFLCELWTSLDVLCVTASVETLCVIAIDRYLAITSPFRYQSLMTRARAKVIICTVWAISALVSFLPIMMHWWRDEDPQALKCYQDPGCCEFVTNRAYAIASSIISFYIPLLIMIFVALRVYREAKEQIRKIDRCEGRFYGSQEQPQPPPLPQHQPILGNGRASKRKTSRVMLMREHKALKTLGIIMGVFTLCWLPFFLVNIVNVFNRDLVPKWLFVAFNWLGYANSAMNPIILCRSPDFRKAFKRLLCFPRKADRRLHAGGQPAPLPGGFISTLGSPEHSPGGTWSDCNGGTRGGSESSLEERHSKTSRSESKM
Sequence of β1AR-m23 (P07700 34-424 R68S/M90V/C116L/Y227A/A282L/F327A/F338M): as the sequence (P07700 34-424 R68S/M90V/C116L/I129V/D200E/Y227A/A282L/D322K/F327A/F338M/Y343L) above, with V96I, E167D, K289D, L310Y counted along it

Compound: 1-[4,6-propyl-^3H]dihydroalprenolol [^3H-DHA]
- Kd (β1AR-JM3 [1]): 10.6 ± 1.6 nM
- Kd (β1AR-m23): 5.5 ± 1.1 nM

Compound: NC[C@H](O)c1ccc(O)c(O)c1 [noradrenaline, L-(-)-norepinephrine bitartrate salt monohydrate]
- fold weaker binding to β1AR-JM3 compared to wild-type β1AR (β1AR-JM3 [2]): 4960 fold

Compound: D322K: β1AR-m23 salt bridge mutant D322K
- increase in thermostability (apparent Tm) relative to β1AR-m23 [3]: 5 °C

Compound: M44C: single cysteine mutant of β1AR-m23
- destabilisation (decrease in thermostability) relative to β1AR-m23 [4]: 4 °C

Compound: V103C: single cysteine mutant of β1AR-m23
- destabilisation (decrease in thermostability) relative to β1AR-m23 [4]: 7 °C

Compound: Y343L: most stabilising single mutation of β1AR-m23 from the leucine scan
- increase in thermostability (apparent Tm) relative to β1AR-m23 [3]: 5 °C

Compound: wild-type receptor: residues 34-424 of the turkey β1AR
- decrease in stability on addition of Zn^2+ ([3]; 1 mM ZnCl2): up to 7 °C

Compound: β1AR-m23: residues 34-424 of turkey β1-adrenoceptor with R68S, M90V, Y227A, A282L, F327A, F338M and C116L
- increase of the apparent Tm relative to wild type [5]: 21 °C
- apparent Tm ([3]; 0.8% NG, identical conditions): 23.4 ± 0.8 °C
